Reference: publication PMC4668232 (Cancer research, 2015)
One block for each compound: values may come before it. Numbered stars: 1 amine (or outer) side, 2 acyl side, 3 side chain; on linkers, the order of the positions; unused ones are H or OH. Peptide text beside a SMILES is read from it. * marks the point of attachment. AMC = Cc1cc(=O)oc2cc(N*)ccc12; Suc = O=C(CCC(=O)[*:2])[*:1]; Cbz = O=C(OCc1ccccc1)*

Experiments:
[1] = system: K48-linked Ub in BaF3/p210 cells; assay: K48-linked HMW-Ub accumulation, whole cell lysate western blot; type: cell-based, mouse; details: 4 h; for Increase in K48-linked Ub: 15 μM; for Accumulation of K48-linked HMW-Ub: bortezomib 20 nM
[2] = system: K63-linked Ub in BaF3/p210 cells; assay: K63-linked HMW-Ub accumulation, whole cell lysate western blot; type: cell-based, mouse; details: 4 h
[3] = system: 26S proteasome activity in COS1 cells expressing Ub^G76V-GFP; assay: Ubiquitin G76V-GFP assay; type: cell-based, African green monkey; details: 8 h; for Effect on GFP levels: BITC, PEITC 12 μM, WP1130 5 μM
USP9x = USP9x (Mus musculus, UniProt P70398); assay: DUB activity profiling in cell lysates, USP9x labeling; type: biochemical; details: read-out: IC50, inhibition of USP9x labeling
UCH37 = UCH37 (Mus musculus, UniProt Q9WUP7); assay: DUB activity profiling in cell lysates, UCH37 labeling; type: biochemical; details: read-out: IC50, inhibition of UCH37 labeling
USP24 = USP24 (Mus musculus, UniProt B1AY13); assay: DUB activity profiling in cell lysates, USP24 labeling; type: biochemical; details: read-out: IC50, USP24 labeling
USP7 = USP7 (Mus musculus, UniProt Q6A4J8); assay: DUB activity profiling in cell lysates, USP7; type: biochemical; details: immunoblotting
DUBs = type: biochemical, mouse; details: for Reversibility of inhibition of DUB labeling: lysate incubated with 250 μM ITC, then diluted 20-fold into HA-UbVS; for Labeling of several DUBs (bands between 120 and 300 kDa): cell lysates, HA-UbVS
recombinant USP9x [4] = molecular target: T1, recombinant USP9x (Homo sapiens, UniProt Q93008); assay: Recombinant DUB assay; type: biochemical; details: for Ki: read-out: Ki, recombinant USP9x, Ub-AMC hydrolysis
Outline: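 Purified recombinant human USP9x was assayed by Ub-AMC hydrolysis. AMC release was monitored fluorimetrically at 37 °C in 50 mM HEPES pH 7.6, 100 mM NaCl, 0.75 mM BME and quantified against AMC standard curves. Slow-binding kinetics were analysed: kon was determined at varied Ub-AMC concentrations to assign inhibition mode, and Ki was derived.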

[5] = molecular target: UCH37 in the 19S regulatory particle (Homo sapiens, UniProt Q9Y5K5); assay: Activity profiling of UCH37 in 19S regulatory particle with Cy5-UbVME; type: biochemical; details: read-out: EC50, inhibition of UCH37
recombinant UCHL3 = recombinant UCHL3 (Homo sapiens, UniProt P15374); assay: Recombinant DUB assay, UCHL3; type: biochemical
catalytic domain of USP7 = catalytic domain of USP7 (Homo sapiens, UniProt Q93009); assay: Recombinant DUB assay, USP7 catalytic domain; type: biochemical
[6] = system: BaF3, BaF3/p210 and K562 cells; assay: Proliferation/viability assay, 48 h; type: cell-based; details: read-out: EC50, viability
[7] = system: MCF7, NIH3T3 and COS1 cells; assay: Proliferation/viability assay, 48 h; type: cell-based
USP9x in BaF3/p210 cells = USP9x in BaF3/p210 cells (Mus musculus, UniProt P70398); assay: USP9x inhibition in living cells; type: cell-based; details: read-out: IC50, USP9x inhibition in cells; BaF3/p210 cells treated 4 h
Mcl-1 in BaF3/p210 cells = assay: Mcl-1 levels, western blot; type: cell-based, mouse; details: 4 h
Flag-Mcl-1 in COS1 cells = assay: Flag-Mcl-1 ubiquitination, immunoprecipitation; type: cell-based, African green monkey; details: COS1 cells expressing Flag-Mcl-1, 2 h
[8] = system: Bcr-Abl in BaF3/p210 cells; assay: Bcr-Abl levels and aggregation, western blot; type: cell-based, mouse
[9] = system: PARP cleavage in BaF3/p210 cells; assay: PARP cleavage, western blot; type: cell-based, mouse; details: 5 μM
[10] = system: Bcr-Abl in BaF3/p210 and K562 cells; assay: Bcr-Abl ubiquitination; type: cell-based; details: 5 μM, 2 h
Outline: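 BaF3/p210 cells (1 h) or K562 cells (2 h) were exposed to 5 μM test compound or 0.1% DMSO at 37 °C. Lysates were set to 1 mg/mL and pre-cleared with protein G (1 h, 4 °C). Bcr-Abl was immunoprecipitated with anti-cAbl overnight at 4 °C onto protein G beads. Alternatively, K63-linked polyubiquitinated proteins were enriched on RAP80-UIM agarose. Immunoblotting followed.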

cancer cell lines = details: read-out: EC50, inhibition of cell growth; exposure for only 3 h; cited from earlier work
recombinant USP9x [11] = molecular target: T1, recombinant USP9x; assay: Labeling of recombinant USP9x with Cy5-UbVME; type: biochemical; details: read-out: IC50, inhibition of labeling of recombinant USP9x with Cy5-UbVME; purified recombinant enzyme
human 20S proteasome = human 20S proteasome (Homo sapiens, UniProt P28074); assay: 20S proteasome assay; type: biochemical; details: substrate; Hill coefficient = 2; pH 7.6, 25 °C
[12] = system: proteasome activity of rabbit reticulocyte lysate; assay: Proteasome activity of rabbit reticulocyte lysate; type: biochemical; details: substrate; Hill coefficient = 1.3

T1 sequence (Q93008 whole entry): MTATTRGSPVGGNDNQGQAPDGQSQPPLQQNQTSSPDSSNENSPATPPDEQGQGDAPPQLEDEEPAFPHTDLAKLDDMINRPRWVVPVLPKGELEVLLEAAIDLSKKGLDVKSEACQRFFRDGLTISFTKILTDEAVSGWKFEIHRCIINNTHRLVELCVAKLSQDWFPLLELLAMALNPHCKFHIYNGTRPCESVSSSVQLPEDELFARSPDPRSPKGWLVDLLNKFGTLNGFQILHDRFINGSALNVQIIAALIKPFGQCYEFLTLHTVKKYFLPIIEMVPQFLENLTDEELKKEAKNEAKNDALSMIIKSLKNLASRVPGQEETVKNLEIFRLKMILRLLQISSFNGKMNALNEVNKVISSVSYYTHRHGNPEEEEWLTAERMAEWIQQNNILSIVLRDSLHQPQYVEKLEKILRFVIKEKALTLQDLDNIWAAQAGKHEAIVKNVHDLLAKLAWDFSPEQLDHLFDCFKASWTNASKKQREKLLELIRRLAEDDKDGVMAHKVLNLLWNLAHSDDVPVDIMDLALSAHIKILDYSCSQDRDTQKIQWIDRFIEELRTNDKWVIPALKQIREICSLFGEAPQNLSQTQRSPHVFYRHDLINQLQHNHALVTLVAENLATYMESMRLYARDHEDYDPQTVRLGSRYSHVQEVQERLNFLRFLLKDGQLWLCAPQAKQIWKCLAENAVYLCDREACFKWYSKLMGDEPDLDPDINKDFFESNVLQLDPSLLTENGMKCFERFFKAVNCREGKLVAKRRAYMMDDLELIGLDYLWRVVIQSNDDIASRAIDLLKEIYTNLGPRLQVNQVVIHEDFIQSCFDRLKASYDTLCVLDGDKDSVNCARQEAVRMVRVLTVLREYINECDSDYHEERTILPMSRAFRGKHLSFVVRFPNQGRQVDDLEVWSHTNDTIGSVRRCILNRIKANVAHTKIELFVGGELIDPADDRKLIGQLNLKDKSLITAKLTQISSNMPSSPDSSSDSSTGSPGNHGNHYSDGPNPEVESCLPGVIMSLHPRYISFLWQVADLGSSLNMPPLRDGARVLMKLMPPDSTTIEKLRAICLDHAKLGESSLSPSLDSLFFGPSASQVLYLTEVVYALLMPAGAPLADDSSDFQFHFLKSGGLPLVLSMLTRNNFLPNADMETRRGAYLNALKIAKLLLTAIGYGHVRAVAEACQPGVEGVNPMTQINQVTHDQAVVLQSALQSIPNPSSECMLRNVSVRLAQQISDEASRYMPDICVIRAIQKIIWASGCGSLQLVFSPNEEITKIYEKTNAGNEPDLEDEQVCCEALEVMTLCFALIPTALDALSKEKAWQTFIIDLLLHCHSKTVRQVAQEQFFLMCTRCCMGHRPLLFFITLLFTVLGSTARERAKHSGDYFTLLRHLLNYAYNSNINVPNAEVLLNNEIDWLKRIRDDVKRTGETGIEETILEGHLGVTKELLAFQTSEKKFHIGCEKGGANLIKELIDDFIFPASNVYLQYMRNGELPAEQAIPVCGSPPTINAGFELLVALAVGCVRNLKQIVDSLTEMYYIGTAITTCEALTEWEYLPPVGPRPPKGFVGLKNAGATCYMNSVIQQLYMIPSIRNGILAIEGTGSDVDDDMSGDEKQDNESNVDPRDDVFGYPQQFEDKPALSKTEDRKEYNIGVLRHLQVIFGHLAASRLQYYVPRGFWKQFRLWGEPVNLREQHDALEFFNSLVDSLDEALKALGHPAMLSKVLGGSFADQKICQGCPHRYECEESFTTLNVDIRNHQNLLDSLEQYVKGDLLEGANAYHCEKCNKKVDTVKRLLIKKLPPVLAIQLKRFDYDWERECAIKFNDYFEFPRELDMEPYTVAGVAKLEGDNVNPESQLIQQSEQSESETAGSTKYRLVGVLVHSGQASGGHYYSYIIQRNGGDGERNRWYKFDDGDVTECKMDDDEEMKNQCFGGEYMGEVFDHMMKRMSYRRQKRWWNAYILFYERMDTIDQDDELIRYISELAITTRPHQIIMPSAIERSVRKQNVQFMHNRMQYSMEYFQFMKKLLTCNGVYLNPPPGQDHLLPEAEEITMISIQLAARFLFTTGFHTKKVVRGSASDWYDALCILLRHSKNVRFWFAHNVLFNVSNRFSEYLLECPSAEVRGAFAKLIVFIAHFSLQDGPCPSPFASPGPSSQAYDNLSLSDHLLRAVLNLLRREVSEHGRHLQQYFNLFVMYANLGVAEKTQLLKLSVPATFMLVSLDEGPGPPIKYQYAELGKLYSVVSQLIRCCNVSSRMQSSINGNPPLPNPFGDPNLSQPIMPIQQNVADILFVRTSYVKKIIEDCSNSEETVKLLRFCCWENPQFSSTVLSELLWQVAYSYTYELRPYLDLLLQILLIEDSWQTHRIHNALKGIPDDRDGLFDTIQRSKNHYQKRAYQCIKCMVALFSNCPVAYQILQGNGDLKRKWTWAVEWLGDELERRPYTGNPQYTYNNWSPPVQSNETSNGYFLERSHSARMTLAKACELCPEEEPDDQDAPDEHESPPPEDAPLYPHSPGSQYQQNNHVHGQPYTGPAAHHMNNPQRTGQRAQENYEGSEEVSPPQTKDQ
Sequence of USP24 (B1AY13 whole entry): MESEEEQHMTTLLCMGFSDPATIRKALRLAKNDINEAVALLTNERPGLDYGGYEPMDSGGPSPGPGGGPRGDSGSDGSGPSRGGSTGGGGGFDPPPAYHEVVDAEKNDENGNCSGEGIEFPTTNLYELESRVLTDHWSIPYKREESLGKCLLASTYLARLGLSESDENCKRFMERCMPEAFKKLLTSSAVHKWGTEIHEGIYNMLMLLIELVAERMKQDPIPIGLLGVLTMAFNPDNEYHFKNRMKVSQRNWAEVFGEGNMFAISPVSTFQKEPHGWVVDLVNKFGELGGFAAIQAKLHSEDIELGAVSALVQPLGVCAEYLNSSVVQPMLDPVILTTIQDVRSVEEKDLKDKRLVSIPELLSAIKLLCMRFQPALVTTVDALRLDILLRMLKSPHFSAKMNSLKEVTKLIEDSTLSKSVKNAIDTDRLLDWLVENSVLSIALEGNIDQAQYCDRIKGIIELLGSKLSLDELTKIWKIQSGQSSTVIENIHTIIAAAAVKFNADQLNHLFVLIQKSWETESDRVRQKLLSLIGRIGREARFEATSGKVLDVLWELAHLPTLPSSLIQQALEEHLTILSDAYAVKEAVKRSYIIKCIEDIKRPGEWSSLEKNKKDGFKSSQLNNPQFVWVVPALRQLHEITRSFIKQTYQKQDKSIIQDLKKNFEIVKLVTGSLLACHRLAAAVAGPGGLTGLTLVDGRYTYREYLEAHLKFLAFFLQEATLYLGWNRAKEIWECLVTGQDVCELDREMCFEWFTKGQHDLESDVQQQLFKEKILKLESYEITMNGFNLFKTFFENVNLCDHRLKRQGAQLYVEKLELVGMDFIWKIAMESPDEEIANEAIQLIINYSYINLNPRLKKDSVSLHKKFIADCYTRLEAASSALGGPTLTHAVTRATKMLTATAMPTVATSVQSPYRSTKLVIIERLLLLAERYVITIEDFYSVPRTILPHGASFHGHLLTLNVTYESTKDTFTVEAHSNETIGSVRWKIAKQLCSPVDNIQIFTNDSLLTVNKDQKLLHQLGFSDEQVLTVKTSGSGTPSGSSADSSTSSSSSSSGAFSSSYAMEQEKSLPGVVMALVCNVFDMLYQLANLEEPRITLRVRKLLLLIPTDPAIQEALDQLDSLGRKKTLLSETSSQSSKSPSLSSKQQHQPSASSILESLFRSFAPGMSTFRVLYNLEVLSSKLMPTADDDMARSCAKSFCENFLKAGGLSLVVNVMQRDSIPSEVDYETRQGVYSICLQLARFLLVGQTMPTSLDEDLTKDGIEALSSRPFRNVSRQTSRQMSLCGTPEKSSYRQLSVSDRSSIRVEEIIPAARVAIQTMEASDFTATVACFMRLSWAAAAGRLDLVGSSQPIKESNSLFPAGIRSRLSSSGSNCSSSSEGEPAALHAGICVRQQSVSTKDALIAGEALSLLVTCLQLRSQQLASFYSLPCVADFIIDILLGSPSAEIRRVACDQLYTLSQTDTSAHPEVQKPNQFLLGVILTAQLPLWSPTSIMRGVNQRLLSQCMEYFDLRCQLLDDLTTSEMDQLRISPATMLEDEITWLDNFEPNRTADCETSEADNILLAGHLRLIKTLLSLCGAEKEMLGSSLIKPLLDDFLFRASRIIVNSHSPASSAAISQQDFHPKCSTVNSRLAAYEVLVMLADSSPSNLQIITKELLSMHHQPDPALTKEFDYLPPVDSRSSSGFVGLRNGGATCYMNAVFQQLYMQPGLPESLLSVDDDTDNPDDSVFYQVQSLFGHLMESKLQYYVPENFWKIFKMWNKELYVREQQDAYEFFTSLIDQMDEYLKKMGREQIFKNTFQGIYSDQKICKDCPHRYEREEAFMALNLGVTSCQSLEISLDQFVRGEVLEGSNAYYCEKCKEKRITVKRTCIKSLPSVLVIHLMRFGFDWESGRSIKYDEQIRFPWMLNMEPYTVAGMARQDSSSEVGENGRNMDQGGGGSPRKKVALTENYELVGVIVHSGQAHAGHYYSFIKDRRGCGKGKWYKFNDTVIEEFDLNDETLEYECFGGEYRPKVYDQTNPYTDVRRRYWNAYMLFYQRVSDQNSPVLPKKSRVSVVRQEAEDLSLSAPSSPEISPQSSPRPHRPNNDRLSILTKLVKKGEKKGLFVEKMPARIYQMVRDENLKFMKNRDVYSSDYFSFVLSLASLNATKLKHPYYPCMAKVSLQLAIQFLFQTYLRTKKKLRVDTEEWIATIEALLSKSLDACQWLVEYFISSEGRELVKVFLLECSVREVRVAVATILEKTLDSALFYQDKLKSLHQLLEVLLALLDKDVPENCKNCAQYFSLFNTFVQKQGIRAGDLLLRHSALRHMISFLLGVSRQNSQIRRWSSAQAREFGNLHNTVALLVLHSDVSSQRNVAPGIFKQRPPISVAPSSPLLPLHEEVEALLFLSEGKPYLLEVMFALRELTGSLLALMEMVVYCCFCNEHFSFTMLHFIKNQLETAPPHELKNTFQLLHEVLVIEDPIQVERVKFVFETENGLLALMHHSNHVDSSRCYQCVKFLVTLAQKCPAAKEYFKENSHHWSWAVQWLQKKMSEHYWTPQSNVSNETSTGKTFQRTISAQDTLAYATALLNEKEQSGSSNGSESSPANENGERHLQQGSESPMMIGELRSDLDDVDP

SMILES: S=C=NCc1ccccc1 [BITC, benzyl ITC]
Increase in K48-linked Ub [1]: 2 to 4 fold
Increase in K63-linked Ub [2]: 9-18 fold
Effect on GFP levels [3]: did not increase
IC50 (USP9x): 27 ± 6 µM
IC50 (UCH37): 22 ± 4 µM
IC50 (USP24): 56 ± 5 µM
Inhibition of USP7 (USP7): do not inhibit
Reversibility of inhibition of DUB labeling (DUBs): slowly reversible
Mode of inhibition of recombinant USP9x (recombinant USP9x [4]): slow binding competitive inhibitors
Ki (recombinant USP9x [4]): 25 ± 1 µM
EC50 [5]: 31 ± 6 µM
Inhibition of recombinant UCHL3 (recombinant UCHL3): No inhibition
Inhibition of the catalytic domain of USP7 (catalytic domain of USP7): No inhibition
EC50 [6]: 1 to 3 µM
Fold less sensitive than Mcl-1-dependent cells [7]: 8 to 40 fold
IC50 (USP9x in BaF3/p210 cells): 4 ± 1 µM
Effect on Mcl-1 levels (Mcl-1 in BaF3/p210 cells): decrease
Levels of ubiquitinated Flag-Mcl-1 (Flag-Mcl-1 in COS1 cells): increased
Effect on levels of total Bcr-Abl [8]: decreased
Bcr-Abl knockdown ([8]; 5 μM, 2 h): essentially complete
Time at which PARP cleavage was observed [9]: 6 h
Bcr-Abl ubiquitination [10]: increase
EC50 (cancer cell lines): 1.8 to 17 µM

SMILES: S=C=NCCc1ccccc1 [PEITC, phenethyl ITC]
Increase in K48-linked Ub [1]: 2 to 4 fold
Increase in K63-linked Ub [2]: 9-18 fold
Effect on GFP levels [3]: did not increase
IC50 (USP9x): 15 ± 3 µM
IC50 (UCH37): 13 ± 1 µM
IC50 (USP24): 28 ± 5 µM
Inhibition of USP7 (USP7): do not inhibit
Reversibility of inhibition of DUB labeling (DUBs): slowly reversible
IC50 (recombinant USP9x [11]): 20 ± 2 µM
Mode of inhibition of recombinant USP9x (recombinant USP9x [4]): slow binding competitive inhibitors
Ki (recombinant USP9x [4]): 23 ± 2 µM
EC50 [5]: 36 ± 5 µM
Inhibition of recombinant UCHL3 (recombinant UCHL3): No inhibition
Inhibition of the catalytic domain of USP7 (catalytic domain of USP7): No inhibition
EC50 [6]: 1 to 3 µM
Fold less sensitive than Mcl-1-dependent cells [7]: 8 to 40 fold
IC50 (USP9x in BaF3/p210 cells): 7 ± 2 µM
Effect on Mcl-1 levels (Mcl-1 in BaF3/p210 cells): decrease
Levels of ubiquitinated Flag-Mcl-1 (Flag-Mcl-1 in COS1 cells): increased
Effect on levels of total Bcr-Abl [8]: decreased
Bcr-Abl level, % of its initial level ([8]; 5 μM, within 2 h): 20%
Time at which PARP cleavage was observed [9]: 4 h
Bcr-Abl ubiquitination [10]: increase
EC50 (cancer cell lines): 1.8 to 17 µM

SMILES: CC(C)C[C@H](NC(=O)[C@H](Cc1ccccc1)NC(=O)c1cnccn1)B(O)O [bortezomib, reference compound]
Accumulation of K48-linked HMW-Ub [1]: increased
Effect on K63-linked Ub ([2]; bortezomib 20 nM): no effect
Increase in GFP fluorescence ([3]; bortezomib 4 μM): 1.5 fold
Effect on Mcl-1 levels (Mcl-1 in BaF3/p210 cells): increased
Levels of ubiquitinated Flag-Mcl-1 (Flag-Mcl-1 in COS1 cells): increased

K0.5 for human 20S proteasome (human 20S proteasome): 12 ± 2 µM
SMILES: Cc1cc(=O)oc2cc(NC(=O)[C@H](Cc3ccc(O)cc3)NC(=O)[C@@H](NC(=O)[C@H](CC(C)C)NC(=O)[C@H](CC(C)C)NC(=O)CCC(=O)O)C(C)C)ccc12 [Suc-Leu-Leu-Val-Tyr-AMC] (Suc-LLVY-{AMC})
Apparent K0.5 of proteasome activity of rabbit reticulocyte lysate [12]: 28 ± 3 µM

SMILES: CC(C)C[C@@H](C=O)NC(=O)[C@H](CC(C)C)NC(=O)[C@H](CC(C)C)NC(=O)OCc1ccccc1 [MG-132, reference compound] (Cbz-Leu-Leu-Leu-aldehyde)
Effect on Mcl-1 levels (Mcl-1 in BaF3/p210 cells): increased

SMILES: C[S+]([O-])CCCCN=C=S (stereo not shown) [SFN, sulforaphane]
Accumulation of K48-linked HMW-Ub [1]: no effect
EC50 (cancer cell lines): ~50 µM

SMILES: CCC[C@H](NC(=O)/C(C#N)=C/c1cccc(Br)n1)c1ccccc1 [WP1130, reference compound]
Effect on GFP levels [3]: did not cause an increase
Labeling of several DUBs (bands between 120 and 300 kDa) (DUBs): reduced
Levels of ubiquitinated Flag-Mcl-1 (Flag-Mcl-1 in COS1 cells): increased

SMILES: O=C1/C(=C/c2ccc([N+](=O)[O-])cc2)CS(=O)(=O)C/C1=C\c1ccc([N+](=O)[O-])cc1 [G5, reference compound]
Labeling of several DUBs (bands between 120 and 300 kDa) (DUBs): reduced
